Reference: ChEMBL document CHEMBL5380838, “Novel Aryl Sulfonamide Derivatives as NLRP3 Inflammasome Inhibitors for the Potential Treatment of Cancer” (J Med Chem, 2023)
Active and inactive are the calls of the source. The rule behind the calls is not given here.

Columns and labels:
BMDM [1] = assay: Effect on NLRP3-ASC interaction in LPS-treated mouse BMDM cells at 1 uM incubated for 30 mins followed by ATP stimulation for 1 hr by co-immunoprecipitation based Western blot analysis; type: functional, cell-based; details: time 90.0 min
Method in brief: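 BMDMs (1 × 10^7) primed with LPS 2 h, treated 1 µM compound 30 min, then ATP 1 h; lysed in HEPES/NaCl/glycerol/EDTA/0.5% Triton buffer with protease/phosphatase inhibitors; NLRP3–ASC co-immunoprecipitation, bait eluted in Laemmli buffer, western blot; representative of three independent experiments.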

THP-1 [2] = assay: Suppression of caspase-1 expression in LPS-treated human THP-1 cells at 1 to 1000 nM incubated for 30 mins followed by ATP stimulation for 1 hr by […]; type: functional, cell-based; details: dose 1-1000 nM, time 90.0 min
Method in brief: (§1)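 PMA-differentiated THP-1 cells (1 × 10^6/well) primed with LPS 1 µg/mL for 3 h, then DMSO or compound in serum-free medium for 30 min, then 5 mM ATP for 1 h. RIPA lysates (20 µg) and concentrated supernatants run on SDS-PAGE and western blotted for NLRP3, ASC, caspase-1 and IL-1β, normalized to GAPDH; three independent experiments.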

B16-F10 [3] = assay: Antitumor activity against cytosolic luciferase-transfected mouse B16-F10 cells xenografted in C57BL/6 mouse assessed as tumor reduction at 25 mg/kg, ip administered thrice weekly measured after 14 days by bioluminescence assay; type: functional, organism-based; details: time 14.0 day
Method in brief: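 Female C57BL/6 mice aged 6–8 weeks inoculated subcutaneously with 1 × 10^6 B16-F10 cells stably expressing cytosolic luciferase. From day 5, IP dosing of 25 mg/kg thrice weekly, DMSO for controls, five mice per group. Imaging after IP D-luciferin 150 mg/kg under 2.5% isoflurane, read after 15 min. Caliper volume = π/6 × a × b². Tumors excised day 14.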

[4] = Metabolic stability in mouse liver microsomes assessed as half life measured per mg protein at 1 uM measured upto 60 mins by LC-MS/MS analysis; type: ADME, Microsome
Method in brief: (§2)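 Pooled human or CD-1 male mouse liver microsomes at 0.5 mg/mL with test compound 1 µM in 50 mM phosphate pH 7.4 and 3 mM MgCl2, preincubated 10 min at 37 °C. Percent parent remaining vs 0 min measured by LC-MS/MS. Cli = k/microsomal conc. × 1000; mean ± SD, n = 2.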

THP-1 [5] = assay: Suppression of NLRP3 expression in LPS-treated human THP-1 cells at 1 to 1000 nM incubated for 30 mins followed by ATP stimulation for 1 hr […]; type: functional, cell-based; details: dose 1-1000 nM, time 90.0 min
THP-1 [6] = assay: Suppression of ASC expression in LPS-treated human THP-1 cells at 1 to 1000 nM incubated for 30 mins followed by ATP stimulation for 1 hr […]; type: functional, cell-based; details: dose 1-1000 nM, time 90.0 min; method in brief: as §1
THP-1 [7] = assay: Suppression of caspase-1 p10 expression in LPS-treated human THP-1 cells at 1 to 1000 nM incubated for 30 mins followed by ATP stimulation for 1 hr […]; type: functional, cell-based; details: dose 1-1000 nM, time 90.0 min
Mus musculus [8] = assay: Antiinflammatory activity in LPS-induced C57BL/6 mouse assessed as reduction in IL-1beta production in peritoneal exudate at 25 mg/kg, ip pretreated for 30 mins followed by LPS induction measured after 4 hrs by ELISA method; type: functional, organism-based; details: time 4.5 hrs
Method in brief: (§3)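 C57BL/6 mice given inhibitor 25 mg/kg IP (vehicle DMSO) 30 min before IP LPS 1 mg/kg; after 4 h, peritoneal exudate and blood collected, plasma from centrifugation 1000g 15 min 4 °C; IL-1β measured by ELISA; mean ± SEM of three independent experiments.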

THP-1 [9] = assay: Suppression of IL-1beta processing in LPS-treated human THP-1 cells at 1 to 1000 nM incubated for 30 mins followed by ATP stimulation for 1 hr by ELISA method; type: functional, cell-based; details: dose 1-1000 nM, time 90.0 min
B16-F10 [10] = assay: Antiproliferative activity against LPS-treated mouse B16-F10 cells co-cultured with mouse peritoneal macrophages assessed as decrease in cell growth at 1 uM incubated for 30 mins followed by ATP stimulation for 1 hr measured after 48 hrs by cell counting method; type: functional, cell-based; details: time 49.5 hrs
Method in brief: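 Transwell co-culture (0.4 µm pores), 48 h: peritoneal macrophages from C57BL/6 mice (2 × 10^5, lower well) primed with LPS 1 µg/mL 2 h, then DMSO or compound 1 µM 30 min, then ATP 1 h; B16-F10 cells (2 × 10^3) in upper insert; tumor cells removed after 48 h and counted by image-based cytometer.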

[11] = Metabolic stability in mouse liver microsomes assessed as intrinsic clearance measured per mg protein at 1 uM measured upto 60 mins by LC-MS/MS analysis; type: ADME, Microsome; details: read-out: CLH; method in brief: as §2
B16-F10 [12] = assay: Effect on pro-IL-1beta expression in cytosolic luciferase-transfected mouse B16-F10 cells xenografted in C57BL/6 mouse at 25 mg/kg, ip administered thrice weekly measured after 14 days by Western blot analysis; type: functional, organism-based; details: time 14.0 day
Method in brief: (§4)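 Tumors from luciferase-expressing B16-F10 grafts in C57BL/6 mice, dosed IP at 25 mg/kg thrice weekly (DMSO controls), were excised at endpoint and homogenized in sucrose/HEPES/IGEPAL lysis buffer. Lysates were western blotted and bands expressed as fold ratio over β-actin (n = 5).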

B16-F10 [13] = assay: Effect on ASC expression in cytosolic luciferase-transfected mouse B16-F10 cells xenografted in C57BL/6 mouse at 25 mg/kg, ip administered thrice weekly measured after 14 days by Western blot analysis; type: functional, organism-based; details: time 14.0 day; method in brief: as §4
[14] = Metabolic stability in human liver microsomes assessed as half life measured per mg protein at 1 uM measured upto 60 mins by LC-MS/MS analysis; type: ADME, Microsome; method in brief: as §2
BMDM [15] = assay: Effect on NLRC4 inflammasome activation in LPS-treated mouse BMDM cells assessed as IL-1beta release at 1 uM incubated for 30 mins followed by Salmonella typhimurium flagellin stimulation for 2 hrs by ELISA method; type: functional, cell-based; details: time 150.0 min
Method in brief: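 BMDMs primed with LPS 100 ng/mL for 3 h, then compound 1 µM in serum-free medium for 30 min, then flagellin 100 ng/mL for 2 h; supernatant mouse IL-1β by ELISA.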

B16-F10 [16] = assay: Effect on cleaved caspase-1 expression in cytosolic luciferase-transfected mouse B16-F10 cells xenografted in C57BL/6 mouse at 25 mg/kg, ip administered thrice weekly measured after 14 days by Western blot analysis; type: functional, organism-based; details: time 14.0 day; method in brief: as §4
THP-1 [17] = assay: Suppression of pro-IL-1beta expression in LPS-treated human THP-1 cells at 1 to 1000 nM incubated for 30 mins followed by ATP stimulation for 1 hr […]; type: functional, cell-based; details: dose 1-1000 nM, time 90.0 min
BMDM [18] = assay: Effect on ASC level in LPS-treated mouse BMDM cells at 1 uM incubated for 30 mins followed by ATP stimulation for 1 hr by Hoechst staining based microscopy; type: functional, cell-based; details: time 90.0 min
Method in brief: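 BMDMs primed with LPS 1 µg/mL for 2 h, given DMSO or compound 1 µM for 30 min, then 5 mM ATP for 1 h. Cells fixed in 4% PFA, permeabilized with 0.1% Triton X-100, stained with anti-ASC overnight at 4 °C plus fluorescent secondary, nuclei Hoechst 1 µM; confocal imaging with 63× oil objective.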

Mus musculus [19] = assay: Antiinflammatory activity in LPS-induced C57BL/6 mouse assessed as reduction in IL-1beta production in plasma at 25 mg/kg, ip pretreated for 30 mins followed by LPS induction measured after 4 hrs by ELISA method; type: functional, organism-based; details: time 4.5 hrs; method in brief: as §3
B16-F10 [20] = assay: Effect on NLRP3 expression in cytosolic luciferase-transfected mouse B16-F10 cells xenografted in C57BL/6 mouse at 25 mg/kg, ip administered thrice weekly measured after 14 days by Western blot analysis; type: functional, organism-based; details: time 14.0 day; method in brief: as §4
B16-F10 [21] = assay: Effect on total caspase-1 expression in cytosolic luciferase-transfected mouse B16-F10 cells xenografted in C57BL/6 mouse at 25 mg/kg, ip administered thrice weekly measured after 14 days by Western blot analysis; type: functional, organism-based; details: time 14.0 day; method in brief: as §4
B16-F10 [22] = assay: Antiproliferative activity against cytosolic luciferase-transfected mouse B16-F10 cells xenografted in C57BL/6 mouse assessed as effect on cell growth at 25 mg/kg, ip administered thrice weekly measured after 5 days; type: functional, organism-based; details: time 5.0 day
[23] = Metabolic stability in human liver microsomes assessed as intrinsic clearance measured per mg protein at 1 uM measured upto 60 mins by LC-MS/MS analysis; type: ADME, Microsome; details: read-out: CLH; method in brief: as §2
THP-1 [24] = assay: Cytotoxicity against human THP-1 cells assessed as reduction in cell viability at 1 uM measured after 48 hrs by RealTime-Glo MT assay; type: toxicity, cell-based; details: thp-1, 48 h
Method in brief: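 THP-1 cells (10 × 10^4/well) treated with inhibitors at 1 µM and kept 48 h; RealTime-Glo reagent added, luminescence read every 12 h as a proxy for metabolically active cells; means of RLU ± SEM.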

BMDM [25] = assay: Effect on AIM2 inflammasome activation in LPS-treated mouse BMDM cells assessed as IL-1beta release at 1 uM incubated for 30 mins followed by Poly (dA:dT) stimulation for 4 hrs by ELISA method; type: functional, cell-based; details: time 270.0 min
Method in brief: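 BMDMs primed with LPS 100 ng/mL for 3 h, then compound 1 µM in serum-free medium for 30 min, then poly(dA:dT) 1 µg/mL transfected with lipofectamine 2000 for 4 h; supernatant mouse IL-1β by ELISA.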

Structure (SMILES)	Activity (BMDM [1])	Activity (THP-1 [2])	Activity (B16-F10 [3])	half-life at 1 µM [4]	Activity (THP-1 [5])	Activity (THP-1 [6])	Activity (THP-1 [7])	Activity (Mus musculus [8])	Activity (THP-1 [9])	Activity (B16-F10 [10])	microsomal CLint at 1 µM [11]	Activity (B16-F10 [12])	Activity (B16-F10 [13])	half-life at 1 µM [14]	Activity (BMDM [15])	Activity (B16-F10 [16])	Activity (THP-1 [17])	Activity (BMDM [18])	Activity (Mus musculus [19])	Activity (B16-F10 [20])	also measured
Nc1ccc(S(=O)(=O)N2Cc3ccccc3C[C@H]2C(=O)Nc2c3c(cc4c2CCC4)CCC3)cc1	inactive	inactive	Active	5.1 min	inactive	inactive	Active	Active	Active	Active	270 µL/min/mg	inactive	inactive	48.3 min	inactive	inactive	inactive	inactive	Active	inactive	Activity (B16-F10 [21]): inactive; Activity (B16-F10 [22]): inactive; microsomal CLint at 1 µM [23]: 28.7 µL/min/mg; Activity (THP-1 [24]): Non-Toxic; Activity (BMDM [25]): inactive
Nc1ccc(S(=O)(=O)N[C@@H](Cc2ccc(O)cc2)C(=O)Nc2c3c(cc4c2CCC4)CCC3)cc1	inactive	inactive	Active	11.2 min	inactive	inactive	Active	Active	Active	Active	124 µL/min/mg	inactive	inactive	46.2 min	inactive	inactive	inactive	inactive	Active	inactive	Activity (B16-F10 [21]): inactive; Activity (B16-F10 [22]): inactive; microsomal CLint at 1 µM [23]: 31.9 µL/min/mg; Activity (THP-1 [24]): Non-Toxic; Activity (BMDM [25]): inactive
